Experimental findings from publication PMC11840771 (ACS Omega, 2025) are described below.

For test [1], the target named is T1, HER2-TK (Homo sapiens, UniProt P04626). The test can be described thus: SPR kinetic analysis of binding to immobilized HER2-TK.
In test [2] the test system is SKOV3 (HER2-positive cell). The test can be described thus: MTT cell viability assay, SKOV3. Format: cell-based, human. Conditions: read-out: cell inhibition IC50 SKOV3 (HER2-positive cell), 72 h, mean ± SD. The essentials: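 SKOV3 cells grown in DMEM at 37 °C, 5% CO2, seeded at 1 × 10^4 cells/well and left 16 h. Test compound from DMSO stock (final DMSO ≤1%) was added in complete medium, 2-fold dilutions from 100 μM, for 72 h. MTT added for 3 h at 37 °C, formazan dissolved in DMSO, read at 550/590 nm. Triplicate; IC50 by nonlinear regression.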

Test [3] deals with T1, HER2-TK. In words: HER2-TK inhibitory activity assay. The test is classed as biochemical.
[4] abbreviates: SPR, PBS pH 7.4 with 5% DMSO, mean ± SD.

The structures appear in SMILES notation. Like-named read-outs stand apart in the source and are kept apart here.

T1 sequence (P04626 676-1255 limits assumed): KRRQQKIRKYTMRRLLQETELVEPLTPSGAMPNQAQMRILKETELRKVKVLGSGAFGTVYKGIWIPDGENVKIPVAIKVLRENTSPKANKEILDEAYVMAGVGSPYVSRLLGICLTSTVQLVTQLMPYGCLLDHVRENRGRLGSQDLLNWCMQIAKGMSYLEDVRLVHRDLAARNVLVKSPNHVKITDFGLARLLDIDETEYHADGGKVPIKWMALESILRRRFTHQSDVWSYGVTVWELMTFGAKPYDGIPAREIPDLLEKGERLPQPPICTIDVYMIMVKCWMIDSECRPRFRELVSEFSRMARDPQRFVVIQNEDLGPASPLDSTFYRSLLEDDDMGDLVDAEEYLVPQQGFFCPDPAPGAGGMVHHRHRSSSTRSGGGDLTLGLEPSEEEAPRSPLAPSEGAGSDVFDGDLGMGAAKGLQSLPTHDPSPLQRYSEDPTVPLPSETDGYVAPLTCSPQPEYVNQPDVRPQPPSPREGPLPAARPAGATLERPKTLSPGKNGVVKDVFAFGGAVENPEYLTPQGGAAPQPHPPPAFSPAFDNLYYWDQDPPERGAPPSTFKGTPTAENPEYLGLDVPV

Turning to `CN(C)C/C=C/C(=O)Nc1cc2c(Nc3ccc(F)c(Cl)c3)ncnc2cc1O[C@H]1CCOC1` [Afatinib, reference compound], the kd in test [1] (setting [4]) was 9.95 ± 0.16 10^–3/s. Besides, the concentration for half-maximal inhibition (IC50) in test [2] is 8.4 ± 0.9 µM.
In test [1], `C=C(C)[C@@H]1CCC(C)=C[C@H]1c1c(O)cc(CCCCC)cc1O` [CBD, cannabidiol] returned a Kd of 6.16 ± 0.25 µM. Further, the kd in test [1] (setting [4]) is reported as 6.33 ± 0.06 10^–3/s. Further, the results for the IC50 in test [3] and in test [2] were 0.038 ± 0.002 µM and 13.8 ± 1.7 µM, respectively.
`CCCCCc1cc(O)c(C/C=C(\C)CCC=C(C)C)c(O)c1` [CBG, cannabigerol] returned a Kd in test [1] of 17.1 ± 0.8 µM. For the same compound, in test [1] (setting [4]), the ka is 2.21 ± 0.11 10^2/(M·s). In test [1] (setting [4]), the kd was 3.77 ± 0.02 10^–3/s. Also, the kon in test [1] (read-out: association rate constant (ka)) was 221 M⁻¹ s⁻¹. The IC50 was found to be 0.0247 ± 0.0026 µM in test [3] and 16.6 ± 1 µM in test [2].
Regarding `CCCCCc1cc(O)c2c(c1)OC(C)(C)c1ccc(C)cc1-2` [CBN, cannabinol], in test [1], binding was characterised by a dissociation constant (Kd) of 26 ± 2.97 µM. In addition, the values for the kd in test [1] (SPR) and in test [1] (setting [4]) were 3.14 × 10^–3 s^–1 and 3.14 ± 0.09 10^–3/s, respectively. Further, the kon in test [1] (pH 7.4, read-out: ka) is 122 ± 11 M⁻¹ s⁻¹. This compound came in with an IC50 in test [3] of 0.0874 ± 0.0017 µM.
Regarding `CS(=O)(=O)CCNCc1ccc(-c2ccc3ncnc(Nc4ccc(OCc5cccc(F)c5)c(Cl)c4)c3c2)o1` [Lapatinib, reference compound], in test [2], the IC50 came to 8 ± 1.4 µM.
